Source: ChEMBL document CHEMBL2151039, “Discovery and development of α7 nicotinic acetylcholine receptor modulators” (J Med Chem, 2011)
pEC50, pIC50, pKi: −log10 of the molar value.

Tests used:
[1] = target: T1, 5-hydroxytryptamine receptor 3A (Homo sapiens, UniProt P46098); assay: Binding affinity to 5HT3 receptor
T1 sequence (P46098 whole entry): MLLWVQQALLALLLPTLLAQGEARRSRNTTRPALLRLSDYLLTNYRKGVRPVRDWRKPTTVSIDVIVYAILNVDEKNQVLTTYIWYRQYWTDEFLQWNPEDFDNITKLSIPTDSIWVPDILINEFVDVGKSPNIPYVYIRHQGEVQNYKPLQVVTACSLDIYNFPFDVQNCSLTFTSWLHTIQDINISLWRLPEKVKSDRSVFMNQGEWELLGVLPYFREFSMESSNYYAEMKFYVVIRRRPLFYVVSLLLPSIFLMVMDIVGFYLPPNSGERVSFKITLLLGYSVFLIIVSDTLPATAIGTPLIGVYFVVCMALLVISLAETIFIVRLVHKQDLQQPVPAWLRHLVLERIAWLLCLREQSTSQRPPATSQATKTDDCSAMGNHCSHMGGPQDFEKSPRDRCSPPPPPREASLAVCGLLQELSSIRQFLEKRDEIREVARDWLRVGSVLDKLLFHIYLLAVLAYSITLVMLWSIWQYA

[2] = target: T2, Neuronal acetylcholine receptor subunit alpha-7 (Homo sapiens, UniProt P36544); assay: Binding affinity to alpha7 nAChR
[3] = target: T2, Neuronal acetylcholine receptor subunit alpha-7; assay: Agonist activity at alpha7 nAChR; format: functional
[4] = Selectivity ratio of alpha3 nAchR to alpha7 nAchR
[5] = target: T2, Neuronal acetylcholine receptor subunit alpha-7; assay: Agonist activity at human alpha7 nAChR expressed in GH4C1 cells assessed as potentiation of nicotine-induced calcium signal relative to control; format: functional, cell-based; conditions: GH4-C1
[6] = target: T2, Neuronal acetylcholine receptor subunit alpha-7; assay: Agonist activity at human alpha7 nAChR expressed in GH4C1 cells assessed as potentiation of nicotine-induced calcium signal; format: functional, cell-based, GH4-C1
[7] = target: T2, Neuronal acetylcholine receptor subunit alpha-7; assay: Agonist activity at human alpha7 nAChR; format: functional
[8] = target: T2, Neuronal acetylcholine receptor subunit alpha-7; assay: Agonist activity at human alpha7 nAChR relative to control; format: functional
[9] = target: T2, Neuronal acetylcholine receptor subunit alpha-7; assay: Binding affinity to human alpha7 nAchR
[10] = target: Voltage-gated inwardly rectifying potassium channel KCNH2 (Homo sapiens, UniProt Q12809); assay: Inhibition of human ERG
[11] = target: T2, Neuronal acetylcholine receptor subunit alpha-7; assay: Agonist activity at alpha7 nAChR at 32 uM; format: functional
[12] = target: T1, 5-hydroxytryptamine receptor 3A; assay: Inhibition of 5HT3 receptor
[13] = species on record: Rattus norvegicus; assay: Procognitive effect in rat assessed as working memories by novel object recognition test; format: functional; conditions: read-out: MED
[14] = target: T2, Neuronal acetylcholine receptor subunit alpha-7; assay: Agonist activity at human alpha7 nAChR expressed in QM7 cells; format: functional, cell-based
[15] = target: T1, 5-hydroxytryptamine receptor 3A; assay: Antagonist activity at 5HT3 receptor expressed in Xenopus oocyte; format: functional
[16] = target: Neuronal acetylcholine receptor subunit alpha-7 (Macaca mulatta, UniProt Q866A2); assay: Agonist activity at wild type monkey alpha7 nAChR by whole cell patch clamp assay; format: functional
[17] = system: Rattus norvegicus; assay: Sensory gating restoration in phencyclidine-induced impairment ip dosed rat schizophrenia model; format: functional; conditions: read-out: MED
In short: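 Young and aged rats with phencyclidine-induced impairment, a model of sensory gating restoration in schizophrenia. Intraperitoneal dosing. Reported as minimum effective dose (MED), in mg/kg ip.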

[18] = target: 5-hydroxytryptamine receptor 3A (Mus musculus) (UniProt P23979); assay: Antagonist activity at 5HT3 receptor expressed in N1E115 cells
[19] = target: Neuronal acetylcholine receptor subunit alpha-7 (Macaca mulatta) (UniProt Q866A2); assay: Agonist activity at wild type monkey alpha7 nAChR by whole cell patch clamp assay relative to control; format: functional
[20] = target: T3, Neuronal acetylcholine receptor subunit alpha-7 (Rattus norvegicus, UniProt Q05941); assay: Displacement of [3H]-MLA from alpha7 nAChR in rat brain membranes; format: cell membranes
[21] = species on record: Rattus norvegicus; assay: Procognitive effect in rat assessed as spartial reference memories by novel object recognition test; format: functional; conditions: read-out: MED
[22] = system: Rattus norvegicus; assay: Procognitive effect in po dosed rat assessed as episodic memories by novel object recognition test; format: functional; conditions: read-out: MED
In short: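 Rats dosed orally (po) in a novel object recognition test of episodic memory. Reported as minimum effective dose (MED), in mg/kg.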

[23] = target: T2, Neuronal acetylcholine receptor subunit alpha-7; assay: Agonist activity at human alpha7 nAChR expressed in Xenopus oocyte; format: functional
[24] = target: T2, Neuronal acetylcholine receptor subunit alpha-7; assay: Partial agonist activity at human alpha7 nAChR by whole cell patch clamp assay relative to acetylcholine; format: functional
In short: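 Human α7 nAChR expressed in Xenopus oocytes and in QM7 cells. Whole-cell patch-clamp recording. Agonist efficacy is given as % of the acetylcholine response, and EC50 is derived per expression system.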

[25] = target: T4, Neuronal acetylcholine receptor; alpha4/beta2 (Homo sapiens, UniProt P17787+P43681); assay: Antagonist activity at alpha4beta2 nAChR assessed as amplitude of acetylcholine evoked currents; format: functional
[26] = target: T2, Neuronal acetylcholine receptor subunit alpha-7; assay: Antagonist activity at alpha7 nAChR assessed as amplitude of acetylcholine evoked currents; format: functional
[27] = target: Neuronal acetylcholine receptor; alpha3/beta4 (Homo sapiens, UniProt P30926+P32297); assay: Antagonist activity at alpha3beta4 nAChR assessed as amplitude of acetylcholine evoked currents; format: functional
[28] = target: T2, Neuronal acetylcholine receptor subunit alpha-7; assay: Intrinsic activity at human alpha7 nAChR expressed in GH4C1 cells relative to acetylcholine; format: cell-based; conditions: GH4-C1
[29] = target: T2, Neuronal acetylcholine receptor subunit alpha-7; assay: Intrinsic activity at human alpha7 nAChR expressed in Xenopus oocytes relative to acetylcholine; format: cell-based; conditions: Oocyte
[30] = target: T2, Neuronal acetylcholine receptor subunit alpha-7; assay: Partial agonist activity at human alpha7 nAChR expressed in GH4C1 cells relative to acetylcholine; format: functional, cell-based, GH4-C1
[31] = target: T5, 5-hydroxytryptamine receptor 3A (Homo sapiens) (UniProt P46098); assay: Binding affinity to human 5HT3 receptor at 10 uM by radioligand binding assay
T5 sequence (whole entry): T1 sequence (P46098 whole entry)

[32] = target: T4, Neuronal acetylcholine receptor; alpha4/beta2; assay: Binding affinity to alpha4beta2 nAChR; format: protein-complex assay
[33] = target: Cytochrome P450 2D6 (Homo sapiens, UniProt P10635); assay: Inhibition of CYP2D6; format: ADME
[34] = target: T2, Neuronal acetylcholine receptor subunit alpha-7; assay: Displacement of [3H]-MLA from alpha7 nAChR
[35] = target: T3, Neuronal acetylcholine receptor subunit alpha-7; assay: Displacement of [3H]A-585539 from alpha7 nAChR rat cortex
[36] = target: Neuronal acetylcholine receptor subunit alpha-7 (Rattus norvegicus) (UniProt Q05941); assay: Agonist activity at rat alpha7 nAchR expressed in Xenopus oocyte relative to acetylcholine; format: functional
[37] = target: T2, Neuronal acetylcholine receptor subunit alpha-7; assay: Displacement of [3H]A-585539 from alpha7 nAChR human cortex
[38] = target: T3, Neuronal acetylcholine receptor subunit alpha-7; assay: Agonist activity at rat alpha7 nAchR expressed in Xenopus oocyte; format: functional
[39] = target: T2, Neuronal acetylcholine receptor subunit alpha-7; assay: Agonist activity at human alpha7 nAChR expressed in Xenopus oocytes relative to acetylcholine; format: functional, cell-based; conditions: Oocyte
[40] = target: T3, Neuronal acetylcholine receptor subunit alpha-7; assay: Agonist activity at rat recombinant alpha7 nAChR; format: functional
[41] = target: T1, 5-hydroxytryptamine receptor 3A; assay: Binding affinity to human recombinant 5HT3 receptor
[42] = target: T3, Neuronal acetylcholine receptor subunit alpha-7; assay: Binding affinity to alpha7 nAChR in rat hippocampal membranes; format: cell membranes, Hippocampus

T4 sequence (P17787 whole entry): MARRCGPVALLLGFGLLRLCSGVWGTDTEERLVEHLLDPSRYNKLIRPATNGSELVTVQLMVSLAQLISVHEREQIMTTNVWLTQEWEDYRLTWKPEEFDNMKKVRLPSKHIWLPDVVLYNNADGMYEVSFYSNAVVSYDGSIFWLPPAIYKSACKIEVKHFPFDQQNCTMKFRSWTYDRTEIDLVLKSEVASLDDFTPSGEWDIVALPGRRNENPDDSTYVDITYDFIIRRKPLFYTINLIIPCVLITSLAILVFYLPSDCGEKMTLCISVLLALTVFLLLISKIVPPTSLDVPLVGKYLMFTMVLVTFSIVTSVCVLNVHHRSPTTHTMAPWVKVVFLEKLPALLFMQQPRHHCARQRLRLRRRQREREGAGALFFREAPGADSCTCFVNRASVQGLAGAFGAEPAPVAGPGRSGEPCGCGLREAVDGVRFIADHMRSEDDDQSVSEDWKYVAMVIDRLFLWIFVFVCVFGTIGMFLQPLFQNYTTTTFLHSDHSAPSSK
T4 sequence (P43681 whole entry): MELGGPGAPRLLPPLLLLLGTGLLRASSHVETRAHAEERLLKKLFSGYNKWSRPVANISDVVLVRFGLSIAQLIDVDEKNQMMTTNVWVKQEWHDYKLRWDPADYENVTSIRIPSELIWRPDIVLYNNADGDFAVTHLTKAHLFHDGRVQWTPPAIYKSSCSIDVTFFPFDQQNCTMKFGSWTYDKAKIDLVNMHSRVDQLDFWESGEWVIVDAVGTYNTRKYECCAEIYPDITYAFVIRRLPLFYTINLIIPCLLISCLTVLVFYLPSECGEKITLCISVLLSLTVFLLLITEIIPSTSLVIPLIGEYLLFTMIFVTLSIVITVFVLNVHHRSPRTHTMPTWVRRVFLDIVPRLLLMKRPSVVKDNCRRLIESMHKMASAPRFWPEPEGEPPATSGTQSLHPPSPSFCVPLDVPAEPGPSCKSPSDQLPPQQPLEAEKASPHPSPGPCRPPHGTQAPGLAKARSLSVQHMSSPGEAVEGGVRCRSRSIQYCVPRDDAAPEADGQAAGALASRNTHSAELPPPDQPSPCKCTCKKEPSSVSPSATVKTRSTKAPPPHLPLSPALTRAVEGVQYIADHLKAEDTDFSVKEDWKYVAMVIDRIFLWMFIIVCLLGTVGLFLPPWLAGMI
T2 sequence (P36544 whole entry): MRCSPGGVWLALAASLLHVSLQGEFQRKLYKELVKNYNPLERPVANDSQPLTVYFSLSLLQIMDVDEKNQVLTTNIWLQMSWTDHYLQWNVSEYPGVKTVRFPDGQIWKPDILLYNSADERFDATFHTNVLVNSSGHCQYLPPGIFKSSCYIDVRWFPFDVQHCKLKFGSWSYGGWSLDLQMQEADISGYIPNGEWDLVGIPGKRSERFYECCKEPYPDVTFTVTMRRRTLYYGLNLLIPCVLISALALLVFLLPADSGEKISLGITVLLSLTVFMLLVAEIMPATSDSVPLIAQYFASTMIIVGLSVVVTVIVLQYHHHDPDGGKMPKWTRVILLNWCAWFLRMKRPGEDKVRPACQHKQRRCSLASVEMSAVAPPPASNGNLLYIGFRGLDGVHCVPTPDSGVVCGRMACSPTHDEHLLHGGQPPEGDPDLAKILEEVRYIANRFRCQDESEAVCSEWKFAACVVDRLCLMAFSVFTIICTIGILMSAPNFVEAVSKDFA
T3 sequence (Q05941 whole entry): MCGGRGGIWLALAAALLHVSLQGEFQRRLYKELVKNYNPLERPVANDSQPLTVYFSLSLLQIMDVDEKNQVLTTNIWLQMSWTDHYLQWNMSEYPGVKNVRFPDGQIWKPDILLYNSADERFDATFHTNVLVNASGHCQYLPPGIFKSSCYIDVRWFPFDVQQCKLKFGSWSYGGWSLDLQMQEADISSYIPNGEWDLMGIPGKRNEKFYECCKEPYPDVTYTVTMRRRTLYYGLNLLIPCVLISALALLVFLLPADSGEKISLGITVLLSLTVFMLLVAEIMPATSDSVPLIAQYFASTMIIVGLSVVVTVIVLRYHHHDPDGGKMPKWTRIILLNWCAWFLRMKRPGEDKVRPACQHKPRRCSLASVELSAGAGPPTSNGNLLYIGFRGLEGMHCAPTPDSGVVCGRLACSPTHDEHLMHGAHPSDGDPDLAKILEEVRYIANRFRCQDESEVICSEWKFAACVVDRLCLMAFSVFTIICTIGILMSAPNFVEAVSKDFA
Chain of Cytochrome P450 2D6 (P10635 whole entry): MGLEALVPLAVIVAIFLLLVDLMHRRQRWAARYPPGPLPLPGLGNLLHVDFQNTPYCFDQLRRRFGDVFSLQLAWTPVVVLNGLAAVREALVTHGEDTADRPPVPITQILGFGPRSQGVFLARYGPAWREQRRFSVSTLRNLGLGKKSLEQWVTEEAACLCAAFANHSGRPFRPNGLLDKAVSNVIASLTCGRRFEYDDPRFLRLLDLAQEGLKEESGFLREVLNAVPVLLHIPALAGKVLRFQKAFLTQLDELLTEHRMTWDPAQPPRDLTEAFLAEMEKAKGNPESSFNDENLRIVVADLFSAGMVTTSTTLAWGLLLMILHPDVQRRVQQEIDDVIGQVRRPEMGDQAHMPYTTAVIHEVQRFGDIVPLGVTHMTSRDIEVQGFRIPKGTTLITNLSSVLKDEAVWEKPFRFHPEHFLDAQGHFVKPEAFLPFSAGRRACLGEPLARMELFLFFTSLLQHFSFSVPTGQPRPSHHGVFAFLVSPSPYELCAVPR
Chain of Neuronal acetylcholine receptor subunit alpha-7 (Macaca mulatta) (Q866A2 whole entry): as the sequence (P36544 whole entry) above, with P5Q, N193S, R208K, V395M, V398A counted along it
Chain of Neuronal acetylcholine receptor subunit alpha-7 (Macaca mulatta, UniProt Q866A2) (Q866A2 whole entry): as the sequence (P36544 whole entry) above, with P5Q, N193S, R208K, V395M, V398A counted along it
Chain of 5-hydroxytryptamine receptor 3A (Mus musculus) (P23979 whole entry, looked up): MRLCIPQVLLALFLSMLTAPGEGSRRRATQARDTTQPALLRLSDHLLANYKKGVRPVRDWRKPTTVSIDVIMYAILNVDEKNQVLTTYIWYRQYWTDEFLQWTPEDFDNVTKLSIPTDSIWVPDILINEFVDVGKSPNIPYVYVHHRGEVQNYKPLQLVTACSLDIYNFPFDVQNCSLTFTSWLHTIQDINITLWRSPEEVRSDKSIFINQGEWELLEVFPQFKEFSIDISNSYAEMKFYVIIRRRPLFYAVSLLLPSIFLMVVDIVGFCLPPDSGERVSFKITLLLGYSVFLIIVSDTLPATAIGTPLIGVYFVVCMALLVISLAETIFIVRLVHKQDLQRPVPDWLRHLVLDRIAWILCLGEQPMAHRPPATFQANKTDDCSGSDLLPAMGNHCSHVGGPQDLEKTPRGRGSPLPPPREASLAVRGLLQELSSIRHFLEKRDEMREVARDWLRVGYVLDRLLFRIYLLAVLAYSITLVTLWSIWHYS
Chain of Neuronal acetylcholine receptor; alpha3/beta4 (P30926 whole entry): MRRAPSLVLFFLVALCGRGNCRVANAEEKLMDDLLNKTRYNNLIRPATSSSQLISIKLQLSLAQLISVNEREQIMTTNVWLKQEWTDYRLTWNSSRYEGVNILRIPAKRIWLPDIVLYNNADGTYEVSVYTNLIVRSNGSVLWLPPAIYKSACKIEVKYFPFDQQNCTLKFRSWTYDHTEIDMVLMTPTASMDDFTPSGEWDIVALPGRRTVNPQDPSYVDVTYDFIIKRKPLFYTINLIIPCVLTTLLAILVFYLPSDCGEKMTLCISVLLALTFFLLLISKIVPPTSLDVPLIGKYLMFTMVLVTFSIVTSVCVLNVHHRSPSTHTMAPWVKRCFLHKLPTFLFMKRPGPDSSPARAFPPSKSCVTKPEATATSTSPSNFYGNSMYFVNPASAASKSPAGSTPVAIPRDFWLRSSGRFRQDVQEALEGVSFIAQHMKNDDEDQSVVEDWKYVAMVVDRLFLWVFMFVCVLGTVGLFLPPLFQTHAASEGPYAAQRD
Chain of Neuronal acetylcholine receptor; alpha3/beta4 (P32297 whole entry): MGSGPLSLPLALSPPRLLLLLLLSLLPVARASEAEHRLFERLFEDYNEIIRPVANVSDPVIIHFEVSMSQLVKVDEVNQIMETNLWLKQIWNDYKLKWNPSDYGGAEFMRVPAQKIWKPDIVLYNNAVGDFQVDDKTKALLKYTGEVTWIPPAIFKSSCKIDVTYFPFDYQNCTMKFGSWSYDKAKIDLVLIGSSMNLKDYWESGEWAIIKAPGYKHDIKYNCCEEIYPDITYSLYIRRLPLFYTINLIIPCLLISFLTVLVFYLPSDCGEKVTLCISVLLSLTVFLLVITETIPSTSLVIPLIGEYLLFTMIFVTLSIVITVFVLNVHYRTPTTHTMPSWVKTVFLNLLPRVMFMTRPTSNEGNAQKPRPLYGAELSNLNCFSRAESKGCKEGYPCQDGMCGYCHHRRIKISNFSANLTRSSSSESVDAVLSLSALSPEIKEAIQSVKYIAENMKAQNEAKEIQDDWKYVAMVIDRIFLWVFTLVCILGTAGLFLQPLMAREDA
Chain of Neuronal acetylcholine receptor subunit alpha-7 (Rattus norvegicus) (Q05941 whole entry): as the sequence (Q05941 whole entry) above

Compound Cc1nc2nc(N3CCN4CCC3CC4)oc2cc1Cl has a pKi [1] of 6.61, a pKi [2] of 8.49 and a pEC50 [3] of 6.80.
O=C(NCCCCN1CCCCC1)Nc1ccc(-c2ccccn2)cc1 showed a pEC50 [3] of 6.89 and a Selectivity ratio [4] of 5.
In the case of Cn1ccc2cc3c(cc21)CCN3C(=O)Nc1cccnc1, the fold change (FC) [5] was 8 and the pEC50 [6] was 5.82.
c1cc(-c2cnc3c(c2)C[C@@]2(CN4CCC2CC4)O3)co1 gave a pEC50 [7] of 6.33, an Emax [8] of 40% and a pKi [9] of 10.52. For the same compound, the pIC50 [10] was 5.80.
Compound O=C1O[C@]2(CN3CCC2CC3)CN1c1ccc(Cl)s1 has a pKi [2] of 8.05.
Compound c1cnc2nc(N3CCN4CCC3CC4)oc2c1 has a pKi [1] of 6.24, a pKi [2] of 7.52 and an Activity [11] of 220%.
For O=C(N[C@H]1CN2CCC1CC2)c1ccc2ccsc2c1, the pKi [1] was 6.76, the pIC50 [12] was 6.73 and the pKi [2] was 8.68. The pEC50 [3] was 7.32.
O=C(Nc1ccc(Br)cc1)OC1CN2CCC1CC2 (stereo unspecified) showed a pKi [2] of 6.78 and an Activity [11] of 90%.
With O=C(N[C@@H]1CN2CCC1CC2)c1n[nH]c2ccccc12 [FACINICLINE] the minimal effective dose [13] was 1 mg/kg, the pEC50 [14] was 5.11 and the pIC50 [15] was 8.55. The pEC50 [16] was 6.40, the minimal effective dose [17] was 0.03 mg/kg and the pIC50 [18] was 7.49. For the same compound, the pKi [12] was 8.70, the Emax [19] was 67% and the pKi [20] was 8.00. It also gave a minimal effective dose [21] of 1 mg/kg, a minimal effective dose [22] of 1 mg/kg and a pEC50 [23] of 6.10. It also gave a pKi [9] of 8.22 and an Activity [24] of 63%.
In the case of C=CC[C@@H]1CC[C@@H](CC)[C@@H]2CCCCN12, the pIC50 [25] was 5.28, the pIC50 [26] was 6.22 and the pIC50 [27] was 5.06.
O=C(Oc1ccc(Br)cc1)N1CCN2CCC1CC2 [SSR180711] showed an Intrinsic activity [28] of 36%, an Intrinsic activity [29] of 51% and a pEC50 [30] of 6.05. For the same compound, the inhibition [31] was < 50%.
Compound O=C(Oc1ccccc1)N1CCN2CCC1CC2 has a pKi [1] of 5.40, a pKi [2] of 6.13 and an Activity [11] of 99%.
O=C(N[C@H]1CN2CCC1CC2)c1ccc2occc2c1 gave a pKi [1] of 6.18, a pIC50 [12] of 6.24 and a pKi [2] of 8.80. The pEC50 [3] was 7.37.
With CN1CC2CN(c3ccc(-c4ccccc4)nc3)CC2C1 (stereo unspecified) the pKi [2] was 8.02 and the pKi [32] was 4.55.
For O=C1O[C@]2(CN3CCC2CC3)CN1c1ccc2sccc2c1, the pIC50 [33] was < 4.52 and the pKi [2] was 7.55.
For CN1CC2CN(c3ccc(-c4ccc5[nH]ccc5c4)nn3)CC2C1 (stereo unspecified), the pKi [2] was 9.62, the pEC50 [3] was 6.49 and the pKi [32] was < 4.70.
With c1cc2cc(-c3ccc(O[C@H]4CN5CCC4CC5)nn3)ccc2[nH]1 [ABT-107] the pKi [34] was 8.15, the pKi [35] was 9.70 and the Emax [36] was 80%. It also gave a pEC50 [23] of 7.30, an inhibition [31] of 4% and a pKi [37] of 9.70. The pEC50 [38] was 7.30 and the Emax [39] was 80%.
With COc1ccccc1-c1cccc2cc(C(=O)N[C@H]3CN4CCC3CC4)oc12 the pEC50 [23] was 5.26, the pEC50 [40] was 5.52 and the pKi [41] was 7.22.
With c1cncc(C2CCC3CCN2CC3)c1 (stereo unspecified) the pKi [42] was 7.96, the pEC50 [23] was 6.36 and the inhibition [31] was < 50%. The Emax [39] was 100%.
